In ChEMBL document CHEMBL3286141 (Bioorg Med Chem, 2014):
pEC50, pIC50: −log10 of the molar value. Active and inactive are the calls of the source. The rule behind the calls is not given here.

Legend:
[1] = (§1) Antiproliferative activity against human pancreatic stellate cells at 20 uM after 24 to 48 hrs by AlamarBlue assay; format: functional
Method in brief: (§2)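 Transformed human PSC seeded at 3×10^3 cells/well in sextuplicate. Next day exposed to compound at the stated single concentration in 1% FBS medium for 24–48 h. Viability read by AlamarBlue fluorescence (ex/em 544/590 nm). Values are the mean of at least three independent experiments.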

[2] = (§3) Antiproliferative activity against human pancreatic stellate cells at 10 uM after 24 to 48 hrs by AlamarBlue assay; format: functional; method in brief: as §2
[3] = (§4) Antiproliferative activity against human pancreatic stellate cells at 5 uM after 24 to 48 hrs by AlamarBlue assay; format: functional; method in brief: as §2
Homo sapiens [4] = species: Homo sapiens; experiment: as §3; format: functional; method in brief: as §2
Homo sapiens [5] = species: Homo sapiens; experiment: as §4; format: functional; method in brief: as §2
Mus musculus [6] = experiment: Anti-fibrotic activity in C57BL/6 mouse caerulein-induced chronic pancreatitis model assessed as reduction of stromal fibrosis at 0.5 mg/kg, po administered qd for 6 days per week for 3 weeks using hematoxylin 7211 staining by immunohistochemistry analysis; format: functional, organism-based; set-up: dose 0.5 mg/kg
Mus musculus [7] = experiment: Anti-fibrotic activity in C57BL/6 mouse caerulein-induced chronic pancreatitis model assessed as reduction of tissue edema at 0.5 mg/kg, po administered qd for 6 days per week for 3 weeks using hematoxylin 7211 staining by immunohistochemistry analysis; format: functional, organism-based; set-up: dose 0.5 mg/kg
Mus musculus [8] = experiment: Anti-fibrotic activity in C57BL/6 mouse caerulein-induced chronic pancreatitis model assessed as reduction of acinar cell damage at 0.5 mg/kg, po administered qd for 6 days per week for 3 weeks using hematoxylin 7211 staining by immunohistochemistry analysis; format: functional, organism-based; set-up: dose 0.5 mg/kg
[9] = Induction of apoptosis in human pancreatic stellate cells after 14 hrs by cell death detection ELISAPLUS assay; format: functional
Method in brief: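 Transformed human PSC (primary cells immortalised with SV40 large T antigen and telomerase; grown in DMEM, 10% FBS, 37 °C) plated at 8×10^3 per well in triplicate; next day switched to 1% FBS with compound at various doses for 14 h. Cytoplasmic nucleosomes detected by sandwich ELISA, absorbance at 405 nm. EC50 by nonlinear regression against log concentration; at least three independent experiments.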

Mus musculus [10] = experiment: Anti-fibrotic activity in C57BL/6 mouse caerulein-induced chronic pancreatitis model assessed as reduction of fibrosis at 0.5 mg/kg, po administered qd for 6 days per week for 3 weeks using hematoxylin 7211 staining by image analysis; format: functional, organism-based; set-up: dose 0.5 mg/kg
Method in brief: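 C57BL/6 mice given cerulein 50 μg/kg i.p. hourly for 5 h, 3 d/week for 4 weeks; PBS controls. From week 2, oral gavage at 0.5 mg/kg/d, 6 d/week for 3 weeks, in 0.5% methylcellulose + 0.025% Tween 20. Formalin-fixed paraffin sections (5 μm) stained by IHC for fibronectin with hematoxylin counterstain; percent area of stain quantified by image analysis. n = 10–11 per group.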

[11] = Antiproliferative activity against human pancreatic stellate cells after 24 hrs by AlamarBlue assay; format: functional
Method in brief: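 Immortalized human PSC (SV40 large T plus telomerase, DMEM/10% FBS) seeded at 3×10^3 cells/well in sextuplicate. Next day switched to 1% FBS with a range of compound concentrations for 24 h. AlamarBlue fluorescence read at 544/590 nm. IC50 taken by nonlinear regression of fluorescence versus log concentration, as mean ± SEM of at least three independent experiments.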

Homo sapiens [12] = species: Homo sapiens; experiment: as §1; format: functional; method in brief: as §2

Compound	inhibition at 20 µM [1] [%]	inhibition at 10 µM [2] [%]	inhibition at 5 µM [3] [%]	also measured
COC(=O)[C@@H]1CCCN1CCOc1ccc(-c2cc(=O)c3c(OC)cc(OC)cc3o2)cc1	67	37	22	–
COc1cc(OC)c2c(=O)cc(-c3ccc(OCCN(C)C)cc3)oc2c1	65	51	19	–
COc1cc(OC)c2c(=O)cc(-c3ccc(OCCBr)cc3)oc2c1	20	–	–	inhibition (Homo sapiens [4]): inactive; inhibition (Homo sapiens [5]): inactive
COc1cc(OC)c2c(=O)cc(-c3ccc(OCCN4CCCCC4)cc3)oc2c1	97	64	45	–
COc1cc(OC)c2c(=O)cc(-c3ccc(OCCN)cc3)oc2c1	70	35	6	–
O=c1cc(-c2ccc(OCCN3CCCC3)cc2)oc2cc(O)cc(O)c12	90	71	2	–
COc1cc(OC)c2c(=O)cc(-c3ccc(OCCF)cc3)oc2c1	21	–	–	inhibition (Homo sapiens [4]): inactive; inhibition (Homo sapiens [5]): inactive
COc1cc(OC)c2c(=O)cc(-c3ccc(OCCN4CCCC4=O)cc3)oc2c1	33	14	7	–
COc1cc(OC)c2c(=O)cc(-c3ccc(OCC(O)CN4CCCCC4)cc3)oc2c1 (centres undefined)	95	65	34	Activity (Mus musculus [6]): Active; Activity (Mus musculus [7]): Active; Activity (Mus musculus [8]): Active; pEC50 [9]: 4.45; Activity (Mus musculus [10]): Active; pIC50 [11]: 5.10
COc1cc(OC)c2c(=O)cc(-c3ccc(-c4ccc(F)nc4)cc3)oc2c1	19	6	–	inhibition (Homo sapiens [5]): inactive
COc1cc(OC)c2c(=O)cc(-c3ccc(OCCN4CCOCC4)cc3)oc2c1	–	–	–	inhibition (Homo sapiens [12]): inactive; inhibition (Homo sapiens [4]): inactive; inhibition (Homo sapiens [5]): inactive
COc1cc(OC)c2c(=O)cc(-c3ccc(OCCN4CCCC4)cc3)oc2c1	98	66	48	–
COc1cc(OC)c2c(=O)cc(-c3ccc(O)cc3)oc2c1	–	–	–	inhibition (Homo sapiens [12]): inactive; inhibition (Homo sapiens [4]): inactive; inhibition (Homo sapiens [5]): inactive
COc1cc(OC)c2c(=O)cc(-c3ccc(Br)cc3)oc2c1	22	10	12	–
COc1cc(OC)c2c(=O)cc(-c3ccc(OCC(O)CO)cc3)oc2c1 (centres undefined)	16	11	–	inhibition (Homo sapiens [5]): inactive
COc1cc(O)c2c(=O)cc(-c3ccc(OCCN4CCCC4)cc3)oc2c1	99	39	–	inhibition (Homo sapiens [5]): inactive
CCN(CC)CCOc1ccc(-c2cc(=O)c3c(OC)cc(OC)cc3o2)cc1	72	60	33	–
COc1cc(OC)c2c(=O)cc(-c3ccc(OC4CCNCC4)cc3)oc2c1	–	21	–	inhibition (Homo sapiens [5]): inactive
COc1cc(OC)c2c(=O)cc(-c3ccc(OCC4CO4)cc3)oc2c1 (centres undefined)	93	89	69	Activity (Mus musculus [6]): Active; Activity (Mus musculus [7]): Active; Activity (Mus musculus [8]): Active; pEC50 [9]: 5.02; Activity (Mus musculus [10]): Active; pIC50 [11]: 5.60
COc1cc(OC)c2c(=O)cc(-c3ccc(OCCN4CCN(C)CC4)cc3)oc2c1	67	42	22	–
COc1cc(OC)c2c(=O)cc(-c3ccc(NCCN4CCCC4)cc3)oc2c1	80	51	21	–
COc1cc(OC)c2c(=O)cc(-c3ccc(OCCCN)cc3)oc2c1	–	39	22	–
COc1cc(OC)c2c(=O)cc(-c3ccc(OCC(O)CN4CCCC4)cc3)oc2c1 (centres undefined)	57	37	21	–
COc1cc(OC)c2c(=O)cc(-c3ccc(OCC(O)CN(C)C)cc3)oc2c1 (centres undefined)	71	60	42	–
COc1cc(OC)c2c(=O)cc(-c3ccc(OCCCN(C)C)cc3)oc2c1	86	59	36	–
COc1cc(OC)c2c(=O)cc(-c3ccc(NCCN(C)C)cc3)oc2c1	84	60	30	–
O=c1cc(-c2ccc(O)cc2)oc2cc(O)cc(O)c12 [APIGENIN]	64	34	11	Activity (Mus musculus [6]): Active; Activity (Mus musculus [7]): Active; Activity (Mus musculus [8]): Active; pEC50 [9]: 4.61; Activity (Mus musculus [10]): Active; pIC50 [11]: 4.73
COc1cc(OC)c2c(=O)cc(-c3ccc(OC4CCN(C)CC4)cc3)oc2c1	–	49	28	–
